Screens from PubChem.
ALR inh = inhibitors of human sulfhydryl oxidase ALR. AID 485317. P55789. purified ALR, DTT oxidation, H2O2 HRP-luminol luminescence. 3.8% of 290,000 active. inhibition, % (no concentration beside the values);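 active means mean replicate inhibition above about 79%, with every replicate also reaching it, limit read from the data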
PfM18AAP inh-1 = PfM18AAP enzyme inhibition | recombinant PfM18AAP, H-Glu-NHMec fluorogenic cleavage | inhibition, % at 7.35 µM | 1.2% of 290,000 active;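 active means inhibition above the campaign mean inhibition over all tested compounds plus 3 SD, cut at about 28% in these data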;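 further: 0% = plate median of test compound wells and 100% = 2 mM ZnCl2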
FAS TE block = blocks the thioesterase domain of human fatty acid synthase; recombinant FAS-TE, OMFH fluorogenic substrate, fluorescence endpoint; AID 602261; inhibition, % at 15 µM; 0.67% of 360,000 active;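 active means compounds whose normalised, plate-corrected inhibition of enzyme fluorescence in the single-dose primary screen is 50% or more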;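 further: 0% = DMSO with enzyme and 100% = substrate without enzyme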
UCH37 inh = inhibitors of human deubiquitinating enzyme UCH37. 0.33% of 330,000 active. purified proteasome/UCH37, Ub-AMC cleavage fluorescence. Q9Y5K5. inhibition, % (concentration not given with the values);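 active means mean inhibition over replicate wells above about 20%, limit read from the data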;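 further: 0% = compound-free wells with enzyme and 100% = wells lacking proteasome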
Target sequence (Q9Y5K5 whole entry, looked up): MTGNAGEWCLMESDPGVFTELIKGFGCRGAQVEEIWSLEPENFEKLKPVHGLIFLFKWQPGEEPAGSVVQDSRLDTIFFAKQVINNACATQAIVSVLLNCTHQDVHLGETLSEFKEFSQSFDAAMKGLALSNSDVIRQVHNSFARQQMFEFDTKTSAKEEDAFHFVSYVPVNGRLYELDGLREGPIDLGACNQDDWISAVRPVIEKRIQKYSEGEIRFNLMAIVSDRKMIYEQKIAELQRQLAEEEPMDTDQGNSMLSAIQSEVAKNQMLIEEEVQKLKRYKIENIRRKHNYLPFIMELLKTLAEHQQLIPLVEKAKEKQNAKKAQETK
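Assay system: Proteasome-bound UCH37. Buffer or medium: pH 7.4 Tris-HCl (50 mM) with ovalbumin, ATP-MgCl2, DTT. Incubation: 30 min preincubation with enzyme, 25 min cleavage at room temperature. Measured by: fluorescence, ex 355 nm, em 460 nm. Read-out basis: percent inhibition. Control set: wells without proteasome as full block, compound-free enzyme plus substrate as uninhibited.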
HDAC3 inhib = blocks human histone deacetylase 3; O15379; 0.15% of 320,000 active; inhibition, % at 8.3 µM; recombinant HDAC3, fluorogenic peptide/trypsin coupled, fluorescence; AID 2718; in the data active means inhibition above about 26%, passing the limit was not always enough
Target sequence (O15379 whole entry, looked up): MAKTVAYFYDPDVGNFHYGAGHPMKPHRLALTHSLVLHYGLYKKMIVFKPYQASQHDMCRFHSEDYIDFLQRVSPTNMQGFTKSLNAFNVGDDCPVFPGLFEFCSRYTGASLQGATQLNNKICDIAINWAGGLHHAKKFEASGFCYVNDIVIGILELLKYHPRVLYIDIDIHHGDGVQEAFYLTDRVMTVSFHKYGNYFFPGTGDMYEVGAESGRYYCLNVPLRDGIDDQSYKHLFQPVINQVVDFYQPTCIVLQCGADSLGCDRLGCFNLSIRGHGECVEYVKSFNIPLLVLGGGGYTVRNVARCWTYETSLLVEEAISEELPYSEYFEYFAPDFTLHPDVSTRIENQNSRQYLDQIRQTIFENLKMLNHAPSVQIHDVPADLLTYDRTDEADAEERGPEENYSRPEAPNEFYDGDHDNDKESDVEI
Rtt109 Vps75 = C. albicans Rtt109 histone acetyltransferase inhibition | Q5AAJ8 | inhibition, % at 34.9 µM | purified Rtt109/Vps75, ThioGlo CoA-SH fluorescence, 4 h | 0.16% of 330,000 active | AID 540336;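 active means inhibition of at least 50% in every replicate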
PfM18AAP inh-2 = confirmation of Plasmodium falciparum M18 aspartyl aminopeptidase inhibitors; shares compounds with PfM18AAP inh-1; recombinant PfM18AAP, H-Glu-NHMec fluorogenic cleavage; inhibition, % at 7.35 µM; 28% of 2,400 active; AID 2170;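 active means mean inhibition over replicate wells above the hit cutoff set for the earlier primary screen, cut at about 29% in these data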;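 further: 0% = median of test compound wells and 100% = 2 mM ZnCl2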
CTSL1 counter = counter-screen for PFM18AAP inhibitors: confirmation of human cathepsin L inhibitors; 2,400 tested, under 10 active; purified cathepsin L1, Z-Leu-Arg-MCA fluorescence; shares compounds with PfM18AAP inh-1; inhibition, % at 5.96 µM;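 active means average inhibition across replicates above the hit cutoff set in the earlier primary screen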;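 further: 0% = median of test compound wells and 100% = Z-Phe-Ala-diazomethylketone 1 µM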
* marks the source's active call; other numbers are inactive results; i = inactive; ? = inconclusive; nt = no result shown. Rows were chosen to be rich in hits. Some 4.6% of all compounds tested hit in one or more screens of this group.

SMILES	ALR inh	PfM18AAP inh-1	FAS TE block	UCH37 inh	HDAC3 inhib	Rtt109 Vps75	PfM18AAP inh-2	CTSL1 counter
S=C(NN=Cc1ccc2ncccc2c1)Nc1ccccc1	nt	nt	nt	6.0	nt	nt	nt	nt
COc1ccc(NCC(=O)NN=CC2CCCCC2)cc1	nt	nt	nt	0.9	nt	nt	nt	nt
Cc1ccc2oc(=O)c(/C=C(\O)c3cccs3)nc2c1	3.0	37.4*	-17.9	5.6	2.0	9.3	29.1*	0.7
COc1ccc(S(=O)(=O)Nc2ccc3c(c2)CCC3)cc1	nt	10.7	5.5	1.1	2.8	5.4	nt	nt
CCn1c(=NC(=O)CSC(C)=O)sc2cc(OC)ccc21	52.5	1.4	-3.3	4.8	0.7	2.6	nt	nt
COCCCN1C(=O)C(O)=C(C(=O)c2ccco2)C1c1ccccc1 (centres undefined)	-1.0	0.5	-8.6	0.0	-3.2	16.1	nt	nt
CCOc1ccc2c(c1)S/C(=C\c1cccs1)C(=O)N2	-4.2	34.3*	-2.1	-0.8	2.5	-9.7	-33.5	-1.4
CNC(=S)NNC(=O)c1cn(C)nc1C	9.7	32.5*	-8.3	2.6	-4.0	9.7	18.9	-4.1
COc1cc(Cl)c(C)cc1NC(=S)NN	3.5	31.9*	-1.8	2.4	5.6	15.3	21.1	-6.1
Cc1ccc(S(=O)(=O)N2CCOCC2)cc1NC(=O)CN1CCN(c2ccc(O)cc2)CC1	96.8*	34.3*	-8.7	1.9	6.2	7.3	7.7	0.0
Cc1cc(C)nc(SCCc2ccncc2)n1	nt	49.5*	-10.7	-1.0	nt	34.9	-8.3	-3.4
Cc1nc(Cl)sc1C(=O)Nc1ccc(Cl)cc1	-15.9	9.6	4.0	-0.1	1.8	-2.6	nt	nt
COc1cccc(C=NNc2ccc(C(=O)O)cc2)c1O	nt	nt	nt	17.2	nt	nt	nt	nt
Cc1cccc(-n2c(CNC(=O)Cc3ccccc3)n[nH]c2=S)c1	11.8	38.1*	-2.3	0.7	11.8	0.9	2.3	0.9
Cc1cc(NCc2ccccn2)n2ncc(-c3ccc(Cl)cc3)c2n1	56.0	-15.4	30.1	nt	-7.2	-3.4	nt	nt
COc1ccc(CNC(=O)CSc2ncn[nH]2)cc1OC	-8.1	33.6*	-7.4	1.3	0.6	12.1	17.0	-4.4
O=C(O)CSc1cc(NS(=O)(=O)c2ccc(Cl)cc2)c2ccccc2c1O	7.7	13.7	6.7	nt	-3.6	-13.0	nt	nt
CC(NC(=O)c1sc2cc([N+](=O)[O-])ccc2c1Cl)C(C)(C)C (centres undefined)	-3.9	38.2*	-1.1	3.7	15.5	-1.6	30.8*	1.6
COc1ccc2cc(C=NNC(=O)CSCc3ccc([N+](=O)[O-])cc3)c(Cl)nc2c1	nt	nt	nt	0.9	nt	nt	nt	nt
COc1cc(OC)cc(C(=O)/C=C2\Sc3ccccc3N2C)c1	-3.8	46.7*	-6.2	-25.2	13.0	-0.9	-47.6	0.3
Cc1c(C)n(C(=O)CSc2ncn[nH]2)c2ccccc12	32.9	82.7*	-39.2	2.0	4.9	3.4	52.2*	6.0
CC(=NNc1cccc([N+](=O)[O-])c1)c1cc2ccccc2o1	nt	nt	nt	4.8	nt	nt	nt	nt
COc1ccc(CNC(=O)c2ccc3c(c2)N(C)C(=O)CS3=O)cc1 (centres undefined)	4.3	47.1*	4.3	3.2	1.9	3.0	-15.2	4.9
O=C(NCC1CCCO1)NC1(C(F)(F)F)Oc2ccccc2O1 (centres undefined)	-1.3	36.8*	-8.2	-1.3	-4.2	12.7	-16.2	0.7
NC(=O)/C(=C/c1ccco1)C(N)=S	2.6	42.1*	-29.8	11.2	15.3	1.6	-14.6	-0.8
SMILES	ALR inh	PfM18AAP inh-1	FAS TE block	UCH37 inh	HDAC3 inhib	Rtt109 Vps75	PfM18AAP inh-2	CTSL1 counter
CC1C/C(=N/N2C(=O)CSC2=S)CC(C)(C)C1 (centres undefined)	5.3	38.0*	-2.2	nt	-2.8	0.6	-19.7	-2.5
O=C(O)CC(SCC(=O)Nc1ccccc1)C(=O)O (centres undefined)	-10.5	4.3	-2.8	0.3	-10.3	2.1	nt	nt
Cc1cc(N/N=C/c2ccc(O)cc2O)nc(-c2ccccc2O)n1	5.4	52.2*	11.6	nt	-12.7	-3.3	53.7*	-1.2
Cc1ccsc1C=c1sc2ncnn2c1=O	nt	nt	nt	9.0	nt	nt	nt	nt
CCN1CCN(C(=S)c2ccc(Br)cc2)CC1	3.7	39.9*	-4.3	5.6	3.3	9.4	6.0	0.6
CCCCN(C)C=Nc1c(C#N)cnn1-c1ccc(C)cc1	nt	nt	nt	1.5	nt	nt	nt	nt
CSc1ccc(C=NN2CCN(Cc3ccc(C)cc3C)CC2)cc1	nt	nt	nt	0.6	nt	nt	nt	nt
CN(C)c1ccc(/C=N\NC(=O)CC#N)cc1	66.6	50.4*	-5.0	nt	-3.6	-13.8	-34.4	3.4
CC(=NNc1ccc([N+](=O)[O-])cc1[N+](=O)[O-])C(C)C(C)C (centres undefined)	nt	nt	nt	4.4	nt	nt	nt	nt
CC1(C)Cc2c(c(N3CCOCC3)nc3sc4c(NN)ncnc4c23)CS1	-14.1	32.8*	3.8	0.8	4.8	-22.7	-7.0	2.7
O=C(c1ccco1)n1nc(-c2ccco2)nc1SCc1ccccc1	6.1	3.0	14.9	2.6	?	-4.6	nt	nt
COc1ccccc1CNc1ccc(CNc2ncn[nH]2)cc1	87.2*	32.6*	-7.1	1.9	6.6	3.6	-16.7	1.0
CC1Oc2ccccc2C=C1C=NNC(=O)c1cccnc1 (centres undefined)	nt	nt	nt	-42.1	nt	nt	nt	nt
Cc1cc(=O)[nH]c(SCC(=O)Nc2ccc(S(=O)(=O)N3CCOCC3)cc2)n1	nt	2.5	-8.1	1.8	3.5	-1.6	nt	nt
CC(C)(C)c1cc(C(=O)NN=Cc2ccccc2O)n(-c2ccccc2)n1	nt	nt	nt	-16.2	nt	nt	nt	nt
CCOC(=O)C1C(=O)C=C(c2cccs2)CC1c1ccccc1 (centres undefined)	nt	55.8*	29.8	3.0	5.0	-1.0	-43.0	-1.5
Cc1cc(O)c(C=NNc2ccc(F)cc2)c(=O)o1	nt	nt	nt	2.2	nt	nt	nt	nt
O=C(CCc1ccc(O)c(O)c1)N/N=C/c1cc2c(cc1[N+](=O)[O-])OCO2	59.8	75.9*	0.1	nt	8.9	6.8	51.3*	-1.4
CC(Oc1ccccc1F)c1ccnc2nc(N=CN(C)C)nn12 (centres undefined)	nt	nt	nt	-38.6	nt	nt	nt	nt
COc1ccc(NC(=O)CC(C)=NNC(=O)CCc2ccccc2)c(OC)c1	nt	nt	nt	0.9	nt	nt	nt	nt
Clc1ccccc1-c1nc(NN=Cc2cccnc2)c2ccccc2n1	nt	nt	nt	6.2	nt	nt	nt	nt
S=c1nc(C2CCCCC2)n(-c2ccccc2)[nH]1	2.8	34.7*	-3.9	4.4	-6.6	29.3	2.8	-3.7
Cc1cc(NO)nc(-c2ccc(Br)cc2)n1	19.5	55.9*	-65.0	2.3	1.0	2.3	31.6*	0.7
CC[n+]1c(C)sc2cc(OC)ccc21	47.2	36.6*	-4.6	-1.4	2.4	1.9	-19.9	1.5
COc1cc(CNc2ccc(CNc3ncn[nH]3)cc2)ccc1OCc1ccccc1	-10.6	46.6*	-12.7	2.7	-3.7	-3.1	-4.9	4.4
